Test results: ChEMBL document CHEMBL3797032, “Synthesis and in vitro growth inhibitory activity of novel silyl- and trityl-modified nucleosides” (Bioorg Med Chem, 2016)

system: K562; experiment: Growth inhibition of human K562 cells assessed as cell viability at 100 uM incubated for 24 hrs by MTT assay; format: functional; conditions: K562, 24 h, read-out: Activity
Summary of the method: (§1)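 Leukemic lines (HL-60, K562, Jurkat) grown in suspension in RPMI-1640 + 10% heat-inactivated FBS. Colorectal HT-29 and Caco-2 grown adherent in DMEM + 5–10% FBS. Cells kept at 37 °C, 5% CO2, and checked for viability by trypan blue before use. Single final concentration 100 μM for 24 h at 37 °C, camptothecin as positive control. MTT read-out with formazan dissolved in DMSO; viability expressed relative to untreated control set at 100%.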

First: CC(C)(C)[Si](OC[C@H]1O[C@@H](n2ccc(=O)[nH]c2=O)[C@H](O)[C@@H]1O)(c1ccccc1)c1ccccc1
Second: CC(C)(C)[Si](OC[C@H]1O[C@@H](n2ccc(N)nc2=O)[C@H](O)[C@@H]1O)(c1ccccc1)c1ccccc1
The viability at 100 µM of the first is lower: 9.4% for the first, 35.6% for the second.

First: CC(=O)O[C@@H]1[C@H](OC(C)=O)[C@@H](CO[Si](c2ccccc2)(c2ccccc2)C(C)(C)C)O[C@H]1n1ccc(=O)[nH]c1=O
Second: COc1ccc(C(OC[C@H]2O[C@@H](n3ccc(=O)[nH]c3=O)[C@H](OC(C)=O)[C@@H]2OC(C)=O)(c2ccccc2)c2ccc(OC)cc2)cc1
The viability at 100 µM of the first is lower: 35.5% for the first, > 50% for the second.

Compared with `COc1ccc(C(OC[C@H]2O[C@@H](n3ccc(=O)[nH]c3=O)[C@H](O)[C@@H]2O)(c2ccccc2)c2ccc(OC)cc2)cc1`, `CC(C)(C)[Si](OC[C@H]1O[C@@H](n2cnc3c(N)ncnc32)[C@H](O)[C@@H]1O)(c1ccccc1)c1ccccc1` is higher in viability at 100 µM: 8.3% for the first, 45.5% for the second.

Work on `CC[C@@]1(O)C(=O)OCc2c1cc1n(c2=O)Cc2cc3ccccc3nc2-1` [CAMPTOTHECIN] yielded a viability at 100 µM of 39.6%.

system: Jurkat; experiment: Growth inhibition of human Jurkat cells assessed as cell viability at 100 uM incubated for 24 hrs by MTT assay; format: functional; conditions: read-out: Activity; summary of the method: as §1

Compared with `CC(C)(C)[Si](OC[C@H]1O[C@@H](n2ccc(=O)[nH]c2=O)[C@H](O)[C@@H]1O)(c1ccccc1)c1ccccc1`, `CC(C)(C)[Si](OC[C@H]1O[C@@H](n2ccc(N)nc2=O)[C@H](O)[C@@H]1O)(c1ccccc1)c1ccccc1` is higher in viability at 100 µM: 6.3% for the first, 16% for the second.

`CC(=O)O[C@@H]1[C@H](OC(C)=O)[C@@H](CO[Si](c2ccccc2)(c2ccccc2)C(C)(C)C)O[C@H]1n1ccc(=O)[nH]c1=O` and `COc1ccc(C(OC[C@H]2O[C@@H](n3ccc(=O)[nH]c3=O)[C@H](OC(C)=O)[C@@H]2OC(C)=O)(c2ccccc2)c2ccc(OC)cc2)cc1` cannot be ordered by viability at 100 µM: > 50% for the first, > 50% for the second.

First: COc1ccc(C(OC[C@H]2O[C@@H](n3ccc(=O)[nH]c3=O)[C@H](O)[C@@H]2O)(c2ccccc2)c2ccc(OC)cc2)cc1
Second: CC(C)(C)[Si](OC[C@H]1O[C@@H](n2cnc3c(N)ncnc32)[C@H](O)[C@@H]1O)(c1ccccc1)c1ccccc1
The viability at 100 µM of the first is lower: 5.2% for the first, 18.3% for the second.

Work on `CC[C@@]1(O)C(=O)OCc2c1cc1n(c2=O)Cc2cc3ccccc3nc2-1` [CAMPTOTHECIN] yielded a viability at 100 µM of 8.9%.

system: not listed separately; experiment: Growth inhibition of human U373 cells assessed as reduction in cell viability incubated for 72 hrs by MTT assay; format: functional, U-373MG ATCC; conditions: U373 MG
Summary of the method: (§2)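 Glioma cells grown adherent: Hs683 in DMEM + 5–10% FBS, U373 in Earle's MEM + 10% FBS and 1 mM sodium pyruvate; trypan blue viability check before use. Exposed for 72 h to 0.01–100 μM, narciclasine as positive control. MTT read-out with formazan dissolved in DMSO; GI50 is the concentration giving 50% growth reduction versus untreated controls.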

`Cc1cn([C@@H]2O[C@H](CO[Si](c3ccccc3)(c3ccccc3)C(C)(C)C)[C@@H](O)[C@H]2O)c(=O)[nH]c1=O` and `CC(C)(C)[Si](OC[C@H]1O[C@@H](n2ccc(=O)[nH]c2=O)[C@H](O)[C@@H]1O)(c1ccccc1)c1ccccc1` are within 1.5-fold of each other in GI50: 25 µM for the first, 36 µM for the second.

First: Cc1cn([C@@H]2O[C@H](CO[Si](C)(C)C(C)(C)C(C)C)[C@@H](O)[C@H]2O)c(=O)[nH]c1=O
Second: CC(C)(C)[Si](OC[C@H]1O[C@@H](n2ccc(N)nc2=O)[C@H](O)[C@@H]1O)(c1ccccc1)c1ccccc1
The GI50 of the first is 2.4-fold higher: 68 µM for the first, 28 µM for the second.

`CC(=O)O[C@@H]1[C@H](OC(C)=O)[C@@H](CO[Si](c2ccccc2)(c2ccccc2)C(C)(C)C)O[C@H]1n1ccc(=O)[nH]c1=O` and `COc1ccc(C(OC[C@H]2O[C@@H](n3ccc(=O)[nH]c3=O)[C@H](OC(C)=O)[C@@H]2OC(C)=O)(c2ccccc2)c2ccc(OC)cc2)cc1` are within 1.5-fold of each other in GI50: 32 µM for the first, 40 µM for the second.

`COc1ccc(C(OC[C@H]2O[C@@H](n3ccc(=O)[nH]c3=O)[C@H](O)[C@@H]2O)(c2ccccc2)c2ccc(OC)cc2)cc1` and `CC(C)(C)[Si](OC[C@H]1O[C@@H](n2cnc3c(N)ncnc32)[C@H](O)[C@@H]1O)(c1ccccc1)c1ccccc1` are within 1.5-fold of each other in GI50: 40 µM for the first, 44 µM for the second.

system: not listed separately; experiment: Growth inhibition of human WBC cells assessed as cell viability at 100 uM incubated for 24 hrs by MTT assay; format: cell-based; conditions: WBC cells (white blood cells), read-out: Activity
Summary of the method: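 Freshly isolated human peripheral leucocytes from volunteers, exposed at a single final concentration of 100 μM for 24 h, camptothecin as comparator. Viability read by MTT assay with formazan dissolved in DMSO.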

First: CC(C)(C)[Si](OC[C@H]1O[C@@H](n2ccc(=O)[nH]c2=O)[C@H](O)[C@@H]1O)(c1ccccc1)c1ccccc1
Second: CC(C)(C)[Si](OC[C@H]1O[C@@H](n2ccc(N)nc2=O)[C@H](O)[C@@H]1O)(c1ccccc1)c1ccccc1
The viability at 24 h, 100 µM of the first is lower: 61.5% for the first, 100% for the second.

`CC(=O)O[C@@H]1[C@H](OC(C)=O)[C@@H](CO[Si](c2ccccc2)(c2ccccc2)C(C)(C)C)O[C@H]1n1ccc(=O)[nH]c1=O` and `COc1ccc(C(OC[C@H]2O[C@@H](n3ccc(=O)[nH]c3=O)[C@H](OC(C)=O)[C@@H]2OC(C)=O)(c2ccccc2)c2ccc(OC)cc2)cc1` are the same in viability at 24 h, 100 µM: 100% for the first, 100% for the second.

Going from `COc1ccc(C(OC[C@H]2O[C@@H](n3ccc(=O)[nH]c3=O)[C@H](O)[C@@H]2O)(c2ccccc2)c2ccc(OC)cc2)cc1` to `CC(C)(C)[Si](OC[C@H]1O[C@@H](n2cnc3c(N)ncnc32)[C@H](O)[C@@H]1O)(c1ccccc1)c1ccccc1`, the viability at 24 h, 100 µM falls from 82.7% to 59.3%.

`CC[C@@]1(O)C(=O)OCc2c1cc1n(c2=O)Cc2cc3ccccc3nc2-1` [CAMPTOTHECIN] showed a viability at 24 h, 100 µM of 34.6%.

system: not listed separately; experiment: Growth inhibition of human Hs683 cells assessed as reduction in cell viability incubated for 72 hrs by MTT assay; format: functional; conditions: Hs 683, 72 h; summary of the method: as §2

`Cc1cn([C@@H]2O[C@H](CO[Si](c3ccccc3)(c3ccccc3)C(C)(C)C)[C@@H](O)[C@H]2O)c(=O)[nH]c1=O` and `CC(C)(C)[Si](OC[C@H]1O[C@@H](n2ccc(=O)[nH]c2=O)[C@H](O)[C@@H]1O)(c1ccccc1)c1ccccc1` are within 1.5-fold of each other in GI50: 27 µM for the first, 35 µM for the second.

Going from `Cc1cn([C@@H]2O[C@H](CO[Si](C)(C)C(C)(C)C(C)C)[C@@H](O)[C@H]2O)c(=O)[nH]c1=O` to `CC(C)(C)[Si](OC[C@H]1O[C@@H](n2ccc(N)nc2=O)[C@H](O)[C@@H]1O)(c1ccccc1)c1ccccc1`, the GI50 falls from 64 µM to 40 µM (1.6-fold).

`CC(=O)O[C@@H]1[C@H](OC(C)=O)[C@@H](CO[Si](c2ccccc2)(c2ccccc2)C(C)(C)C)O[C@H]1n1ccc(=O)[nH]c1=O` and `COc1ccc(C(OC[C@H]2O[C@@H](n3ccc(=O)[nH]c3=O)[C@H](OC(C)=O)[C@@H]2OC(C)=O)(c2ccccc2)c2ccc(OC)cc2)cc1` are within 1.5-fold of each other in GI50: 29 µM for the first, 28 µM for the second.

`COc1ccc(C(OC[C@H]2O[C@@H](n3ccc(=O)[nH]c3=O)[C@H](O)[C@@H]2O)(c2ccccc2)c2ccc(OC)cc2)cc1` and `CC(C)(C)[Si](OC[C@H]1O[C@@H](n2cnc3c(N)ncnc32)[C@H](O)[C@@H]1O)(c1ccccc1)c1ccccc1` are within 1.5-fold of each other in GI50: 39 µM for the first, 46 µM for the second.

system: not listed separately; experiment: Growth inhibition of human Caco2 cells assessed as cell viability at 100 uM incubated for 24 hrs by MTT assay; format: functional; conditions: Caco-2, 24 h, read-out: Activity; summary of the method: as §1

Going from `CC(C)(C)[Si](OC[C@H]1O[C@@H](n2ccc(=O)[nH]c2=O)[C@H](O)[C@@H]1O)(c1ccccc1)c1ccccc1` to `CC(C)(C)[Si](OC[C@H]1O[C@@H](n2ccc(N)nc2=O)[C@H](O)[C@@H]1O)(c1ccccc1)c1ccccc1`, the viability at 100 µM falls from 37.4% to 37.2%.

`CC(=O)O[C@@H]1[C@H](OC(C)=O)[C@@H](CO[Si](c2ccccc2)(c2ccccc2)C(C)(C)C)O[C@H]1n1ccc(=O)[nH]c1=O` and `COc1ccc(C(OC[C@H]2O[C@@H](n3ccc(=O)[nH]c3=O)[C@H](OC(C)=O)[C@@H]2OC(C)=O)(c2ccccc2)c2ccc(OC)cc2)cc1` cannot be ordered by viability at 100 µM: > 50% for the first, > 50% for the second.

First: COc1ccc(C(OC[C@H]2O[C@@H](n3ccc(=O)[nH]c3=O)[C@H](O)[C@@H]2O)(c2ccccc2)c2ccc(OC)cc2)cc1
Second: CC(C)(C)[Si](OC[C@H]1O[C@@H](n2cnc3c(N)ncnc32)[C@H](O)[C@@H]1O)(c1ccccc1)c1ccccc1
The viability at 100 µM of the first is lower: 26.1% for the first, > 50% for the second.

`CC[C@@]1(O)C(=O)OCc2c1cc1n(c2=O)Cc2cc3ccccc3nc2-1` [CAMPTOTHECIN] gave a viability at 100 µM of 12.8%.

system: not listed separately; experiment: Growth inhibition of human HL60 cells assessed as cell viability at 100 uM incubated for 24 hrs by MTT assay; format: functional; conditions: HL-60, 24 h, read-out: Activity; summary of the method: as §1

Going from `CC(C)(C)[Si](OC[C@H]1O[C@@H](n2ccc(=O)[nH]c2=O)[C@H](O)[C@@H]1O)(c1ccccc1)c1ccccc1` to `CC(C)(C)[Si](OC[C@H]1O[C@@H](n2ccc(N)nc2=O)[C@H](O)[C@@H]1O)(c1ccccc1)c1ccccc1`, the viability at 100 µM rises from 5.6% to 26%.

Going from `CC(=O)O[C@@H]1[C@H](OC(C)=O)[C@@H](CO[Si](c2ccccc2)(c2ccccc2)C(C)(C)C)O[C@H]1n1ccc(=O)[nH]c1=O` to `COc1ccc(C(OC[C@H]2O[C@@H](n3ccc(=O)[nH]c3=O)[C@H](OC(C)=O)[C@@H]2OC(C)=O)(c2ccccc2)c2ccc(OC)cc2)cc1`, the viability at 100 µM rises from 11.2% to > 50%.

Going from `COc1ccc(C(OC[C@H]2O[C@@H](n3ccc(=O)[nH]c3=O)[C@H](O)[C@@H]2O)(c2ccccc2)c2ccc(OC)cc2)cc1` to `CC(C)(C)[Si](OC[C@H]1O[C@@H](n2cnc3c(N)ncnc32)[C@H](O)[C@@H]1O)(c1ccccc1)c1ccccc1`, the viability at 100 µM rises from 6.5% to 27.9%.

`CC[C@@]1(O)C(=O)OCc2c1cc1n(c2=O)Cc2cc3ccccc3nc2-1` [CAMPTOTHECIN] showed a viability at 100 µM of 23.4%.

system: HT-29; experiment: Growth inhibition of human HT-29 cells assessed as cell viability at 100 uM incubated for 24 hrs by MTT assay; format: functional; conditions: HT-29, 24 h, read-out: Activity; summary of the method: as §1

Going from `CC(C)(C)[Si](OC[C@H]1O[C@@H](n2ccc(=O)[nH]c2=O)[C@H](O)[C@@H]1O)(c1ccccc1)c1ccccc1` to `CC(C)(C)[Si](OC[C@H]1O[C@@H](n2ccc(N)nc2=O)[C@H](O)[C@@H]1O)(c1ccccc1)c1ccccc1`, the viability at 100 µM falls from 29.4% to 25.6%.

`CC(=O)O[C@@H]1[C@H](OC(C)=O)[C@@H](CO[Si](c2ccccc2)(c2ccccc2)C(C)(C)C)O[C@H]1n1ccc(=O)[nH]c1=O` and `COc1ccc(C(OC[C@H]2O[C@@H](n3ccc(=O)[nH]c3=O)[C@H](OC(C)=O)[C@@H]2OC(C)=O)(c2ccccc2)c2ccc(OC)cc2)cc1` cannot be ordered by viability at 100 µM: > 50% for the first, > 50% for the second.

Going from `COc1ccc(C(OC[C@H]2O[C@@H](n3ccc(=O)[nH]c3=O)[C@H](O)[C@@H]2O)(c2ccccc2)c2ccc(OC)cc2)cc1` to `CC(C)(C)[Si](OC[C@H]1O[C@@H](n2cnc3c(N)ncnc32)[C@H](O)[C@@H]1O)(c1ccccc1)c1ccccc1`, the viability at 100 µM rises from 27.8% to > 50%.

Compound `CC[C@@]1(O)C(=O)OCc2c1cc1n(c2=O)Cc2cc3ccccc3nc2-1` [CAMPTOTHECIN] has a viability at 100 µM of 11.4%.
